Data published in ChEMBL document CHEMBL1138415, “Analogues of the dopamine D2 receptor antagonist L741,626: Binding, function, and SAR” (Bioorg Med Chem Lett, 2007).

Key:
[1] = target: T1, D(4) dopamine receptor (Homo sapiens, UniProt P21917); assay: Displacement of [125I]IABN from human dopamine D4 receptor expressed in HEK293 cells; assay type: cell-based
T1 sequence (P21917 whole entry): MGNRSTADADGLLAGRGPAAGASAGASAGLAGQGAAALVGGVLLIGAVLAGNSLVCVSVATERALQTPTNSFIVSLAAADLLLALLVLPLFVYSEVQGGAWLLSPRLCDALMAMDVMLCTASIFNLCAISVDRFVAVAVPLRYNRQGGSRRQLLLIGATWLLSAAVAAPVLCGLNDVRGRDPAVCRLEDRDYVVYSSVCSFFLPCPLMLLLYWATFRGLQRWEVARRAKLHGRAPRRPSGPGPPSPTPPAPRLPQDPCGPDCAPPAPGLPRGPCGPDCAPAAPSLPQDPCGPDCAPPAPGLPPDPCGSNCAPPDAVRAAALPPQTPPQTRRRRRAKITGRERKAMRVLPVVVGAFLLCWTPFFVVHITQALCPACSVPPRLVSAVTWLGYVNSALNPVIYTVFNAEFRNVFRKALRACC
Summary of the method: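 Competition binding on HEK 293 cells transfected with human D2L or D4 dopamine receptors; radioligand [125I]IABN displaced by test ligand; Ki values derived.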

[2] = species on record: Homo sapiens; assay: Selectivity for human dopamine D2L receptor over human dopamine D4 receptor
[3] = species on record: Homo sapiens; assay: Selectivity for human dopamine D2L receptor over human dopamine D3 receptor
[4] = target: T2, D(2) dopamine receptor (Homo sapiens, UniProt P14416); assay: Displacement of [125I]IABN from human dopamine D2L receptor expressed in HEK293 cells; assay type: cell-based
[5] = target: T3, D(3) dopamine receptor (Homo sapiens, UniProt P35462); assay: Displacement of [125I]IABN from human dopamine D3 receptor expressed in HEK293 cells; assay type: cell-based
[6] = target: T2, D(2) dopamine receptor; assay: Antagonist activity at human dopamine D2 receptor expressed in CHO cells assessed as inhibition of quinpirole stimulated mitogenesis; assay type: functional, cell-based
Summary of the method: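 Functional mitogenesis assay in CHO cells transfected with human D2 receptor; antagonism measured as inhibition of quinpirole-stimulated mitogenesis (agonism tested as stimulation); EC50 reported; run via NIDA CTDP contract protocol.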

[7] = target: T3, D(3) dopamine receptor; assay: Antagonist activity at human dopamine D3 receptor expressed in CHO cells assessed as inhibition of quinpirole stimulated mitogenesis; assay type: functional, cell-based

T2 sequence (P14416 whole entry): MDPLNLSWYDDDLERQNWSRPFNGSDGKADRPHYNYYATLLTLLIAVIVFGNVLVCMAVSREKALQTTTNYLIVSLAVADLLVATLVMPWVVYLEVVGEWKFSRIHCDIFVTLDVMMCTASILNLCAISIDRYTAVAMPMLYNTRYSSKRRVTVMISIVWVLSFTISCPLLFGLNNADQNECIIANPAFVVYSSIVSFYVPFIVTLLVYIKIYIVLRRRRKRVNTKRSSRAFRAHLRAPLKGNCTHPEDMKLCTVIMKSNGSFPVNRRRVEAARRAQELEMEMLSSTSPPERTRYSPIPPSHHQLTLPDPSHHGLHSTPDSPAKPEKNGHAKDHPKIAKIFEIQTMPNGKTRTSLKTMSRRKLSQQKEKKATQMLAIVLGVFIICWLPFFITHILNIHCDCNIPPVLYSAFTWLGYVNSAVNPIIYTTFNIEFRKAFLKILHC
T3 sequence (P35462 whole entry): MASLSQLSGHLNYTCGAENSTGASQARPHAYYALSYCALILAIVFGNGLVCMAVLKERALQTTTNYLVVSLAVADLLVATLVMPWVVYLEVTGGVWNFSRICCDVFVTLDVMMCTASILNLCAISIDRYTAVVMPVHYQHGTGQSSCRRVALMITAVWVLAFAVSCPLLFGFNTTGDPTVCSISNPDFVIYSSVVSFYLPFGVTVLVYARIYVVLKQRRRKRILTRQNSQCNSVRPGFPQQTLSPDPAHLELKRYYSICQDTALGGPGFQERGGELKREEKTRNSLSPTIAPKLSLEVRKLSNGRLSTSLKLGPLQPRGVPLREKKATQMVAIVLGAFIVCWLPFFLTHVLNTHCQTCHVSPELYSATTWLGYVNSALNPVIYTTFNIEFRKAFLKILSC

SMILES | Ki [1] | Ratio Ki [2] | Ratio Ki [3] | Ki [4] | Ki [5] | EC50 [6] | EC50 [7]
OC1(c2ccc(Cl)cc2)CCCN(Cc2c[nH]c3ccccc23)C1 (stereo unspecified) | 2.44 µM | 1 | 1 | 4.27 µM | 4.27 µM | – | –
COC1(c2ccc(Cl)cc2)CCN(Cc2c[nH]c3ccccc23)CC1 | 0.0341 µM | – | 4 | 0.0681 µM | 0.262 µM | 0.0347 µM | 0.248 µM
OC1(c2ccc(Cl)c(Cl)c2)CCN(Cc2n[nH]c3ccccc23)CC1 | 0.677 µM | 2 | 0.4 | 0.438 µM | 0.156 µM | – | –
OC1(c2ccccc2Cl)CCN(Cc2c[nH]c3ccccc23)CC1 | 2.82 µM | 7 | 5 | 0.382 µM | 1.86 µM | 0.586 µM | –
CC(=O)NCC1(c2ccc(Cl)cc2)CCN(Cc2c[nH]c3ccccc23)CC1 | 4.45 µM | 2 | 6 | 2 µM | 12.5 µM | – | –
OC1(c2ccc(Cl)cc2)CCN(Cc2cc3ccccc3[nH]2)CC1 | > 20 µM | – | – | > 10 µM | – | – | –
OC1(c2ccc(Cl)cc2)CCCN(Cc2c[nH]c3ccccc23)CC1 (stereo unspecified) | 3.87 µM | 19 | 10 | 0.201 µM | 2.1 µM | 0.26 µM | –
OC1(c2ccc(Cl)cc2)CCN(Cc2c[nH]c3ccccc23)CC1 | 1.52 µM | – | – | – | 0.163 µM | – | 0.0904 µM
C=CCOC1(c2ccc(Cl)cc2)CCN(Cc2c[nH]c3ccccc23)CC1 | 1.19 µM | 7 | 4 | 0.165 µM | 0.718 µM | – | –
COc1ccc(C2(O)CCN(Cc3c[nH]c4ccccc34)CC2)cc1 | 0.679 µM | 4 | 12 | 0.177 µM | 2.13 µM | – | –
CCCCCCn1cc(CN2CCC(O)(c3ccc(Cl)cc3)CC2)c2ccccc21 | 8.89 µM | 47 | 3 | 0.188 µM | 0.488 µM | 0.166 µM | 0.661 µM
CC(=O)NC1(c2ccc(Cl)cc2)CCN(Cc2c[nH]c3ccccc23)CC1 | 0.348 µM | 4 | 2 | 0.0831 µM | 0.193 µM | 0.0248 µM | –
CCOC(=O)C1(c2ccc(Cl)cc2)CCN(Cc2c[nH]c3ccccc23)CC1 | 3.52 µM | 60 | 12 | 0.0588 µM | 0.724 µM | – | –
COC(=O)C1(c2ccc(Cl)cc2)CCN(Cc2c[nH]c3ccccc23)CC1 | 3.93 µM | 66 | 9 | 0.06 µM | 0.544 µM | 0.0767 µM | –
COc1ccc2[nH]cc(CN3CCC(O)(c4ccc(SC)cc4)CC3)c2c1 | 0.567 µM | 103 | 105 | 0.0055 µM | 0.58 µM | – | –
CSc1ccc(C2(O)CCN(Cc3c[nH]c4ccccc34)CC2)cc1 | 0.319 µM | 13 | 27 | 0.0239 µM | 0.638 µM | – | –
NCC1(c2ccc(Cl)cc2)CCN(Cc2c[nH]c3ccccc23)CC1 | > 20 µM | – | – | > 10 µM | > 5 µM | – | –
CCCCCCOc1ccc(C2(O)CCN(Cc3c[nH]c4ccccc34)CC2)cc1 | 1.49 µM | 9 | 12 | 0.159 µM | 1.95 µM | 0.216 µM | –
